# Hits are enriched below; roughly 2.3% of the tested compounds scored in any of these assays.
# DNMT1 inh: inhibitors of human DNMT1. inhibition (reported as % activation of signal), % at 10 µM. P26358. hit rate 0.83% among 360,000. AID 588458. DNMT1 molecular beacon, Hinp1I cleavage, fluorescence; in the data active = inhibition above about 50%
# STEP inh: blocks human striatal-enriched tyrosine phosphatase. recombinant STEP, OMFP fluorogenic substrate, fluorescence. inhibition, % at 20 µM. hit rate 0.25% among 360,000. P54829;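 active = inhibition at 20 µM, scaled per plate between control wells, above about 37%, limit read from the data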;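 note: 0% = DMSO with enzyme and substrate and 100% = substrate only without enzyme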
#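 material = STEP tyrosine phosphatase | reagent = fluorogenic phosphatase substrate OMFP at 25 µM final | doses = single compound dose of 20 µM, 1% DMSO final | schedule = 20 min reaction, room temperature, in the dark | measured by = fluorescence, 480/540 nm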
# SUMO1 PPI mod: alters human SUMO1 binding to SIM partners | SUMO1 binding to a labelled peptide, TR-FRET, 1 h | inhibition, % at 20 µM | hit rate 0.33% among 360,000 | P63165; in the data active = inhibition above about 37%
# Target sequence (P63165 whole entry, looked up): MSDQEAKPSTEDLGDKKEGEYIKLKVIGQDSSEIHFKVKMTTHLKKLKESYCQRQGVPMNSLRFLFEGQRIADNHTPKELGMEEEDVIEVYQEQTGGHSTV
# Scp-1 inhibitor: Scp-1 (human) phosphatase inhibition; Q9GZU7; Recombinant Scp1, phosphopeptide, malachite green phosphate absorbance; inhibition, % at 20 µM; hit rate 0.88% among 340,000;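 active = inhibition above about 50% at 20 µM, limit read from the data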;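 note: plate controls were DMSO wells with enzyme for no effect and wells lacking enzyme for full effect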
# Target sequence (Q9GZU7 76-261 limits assumed): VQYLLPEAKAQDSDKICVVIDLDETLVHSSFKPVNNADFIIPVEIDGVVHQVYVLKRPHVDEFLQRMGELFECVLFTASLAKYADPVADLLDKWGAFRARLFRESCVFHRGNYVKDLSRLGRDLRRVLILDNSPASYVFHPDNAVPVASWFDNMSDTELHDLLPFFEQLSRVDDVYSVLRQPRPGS
#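 Test system – truncated SCP-1 phosphatase (76-261aa) · Reagent – Phosphorylated 17-residue peptide substrate · Incubation – 45 min room-temperature reaction, 5 min colour, 30 min stabiliser · Detection – colorimetric phosphate reagent with accelerator and stabiliser, absorbance at 630 nm · Measure – % inhibition at 20 µM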
# LMPTP block: blocks human LMPTP phosphatase; P24666; recombinant LMPTP-A, OMFP fluorogenic substrate, fluorescence intensity; inhibition, % at 20 µM; hit rate 0.22% among 360,000; AID 651560;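 active = compounds that cut the enzyme signal by at least half of the control window in the single-dose screen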;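 note: plate controls were DMSO wells with enzyme plus substrate for no effect and substrate without enzyme for full effect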
# Target sequence (P24666 whole entry, looked up): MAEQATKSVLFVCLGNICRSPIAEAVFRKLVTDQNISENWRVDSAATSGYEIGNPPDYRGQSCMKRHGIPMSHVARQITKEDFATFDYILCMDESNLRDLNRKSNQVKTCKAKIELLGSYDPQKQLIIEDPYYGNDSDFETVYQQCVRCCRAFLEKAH
#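 material = LMPTP-A | quantity = 0.625 nM enzyme | reagent = OMFP substrate, 400 µM final | buffer or medium = Bis-Tris pH 6.0, DTT, detergent | detection = endpoint fluorescence intensity from OMFP dephosphorylation | dosing = single 20 µM dose | read-out basis = % inhibition relative to no-enzyme and uninhibited control wells | control set = no-enzyme and uninhibited controls | timing = 50 min at room temperature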
# NadD inh: NadD (S. aureus) enzyme inhibition; purified NadD enzyme, colorimetric absorbance read-out; inhibition, % at 20 µM; hit rate 0.78% among 360,000; in the data active = inhibition above about 26%
# NadD conf: confirmation of Staphylococcus aureus NadD inhibitors | shares compounds with NadD inh | purified S. aureus NadD, colorimetric enzyme assay | inhibition, % at 20 µM | hit rate 13% among 2,000 | AID 624309; in the data active = inhibition mostly above about 42%, no sharp cut-off; inactive = mostly below about 42%
# * marks the source's active call; other numbers are inactive results; . = no result given.
SMILES,DNMT1 inh,STEP inh,SUMO1 PPI mod,Scp-1 inhibitor,LMPTP block,NadD inh,NadD conf
Cc1nn(CC(=O)N2CCN(Cc3ccccc3)CC2)c(=O)c2ccccc12,-3.5,-1.6,-3.5,-6.7,-0.4,1.7,.
N#Cc1c(-c2ccco2)cc(-c2ccc(F)cc2)nc1N,44.2,1.2,14.3,15.6,4.3,51.9*,1.1
O=C(CCSc1ccc(Cl)cc1)c1ccco1,1.7,3.0,2.0,-10.4,2.0,-11.7,.
COc1ccccc1N1CCN(CCN2C(=O)CC(=C3c4ccccc4-c4ccccc43)C2=O)CC1,.,.,.,-7.3,.,.,.
O=C(NC(C(=O)N/N=C/c1c2ccccc2cc2ccccc12)c1n[nH]c(=O)c2ccccc12)c1ccccc1 (configuration not stated),-1.2,0.5,-14.1,-3.0,1.3,51.3*,23.4
Cc1ccc2nc(NNC(=O)c3ccc(S(=O)(=O)N4CCc5ccccc5C4)cc3)sc2c1,-7.3,1.9,-1.5,9.7,2.2,58.6*,56.2*
COc1ccc(-c2nn(-c3ccccc3)cc2/C=N/NC(=O)c2cccc(S(=O)(=O)Nc3ccccc3OC)c2)cc1,-11.4,-0.1,-0.2,-12.3,3.7,44.9*,30.9
C/C=C/c1cccc(-c2nc(C(=O)NC3Cc4ccccc4C3)cc3c2[C@@H](CCO)N(C(C)=O)C3)c1,.,.,1.0,.,2.3,-11.6,.
Cn1cnc(S(=O)(=O)NC2CCN(Cc3ccccc3)CC2)c1,2.2,1.1,-4.1,-5.2,-1.5,-5.2,.
COC(=O)c1ccc2c(=O)[nH]c(CN3c4ccccc4CC3C)nc2c1 (configuration not stated),-12.0,0.3,7.5,-7.0,3.7,50.1*,6.4
COc1ccccc1Cc1c(-c2ccco2)nc2cc(C)c(Br)c(C)n12,.,.,24.4,.,8.1,60.1*,20.7
N#Cc1c(SCc2c(Cl)cccc2Cl)nc(N)[nH]c1=S,-13.6,-3.1,15.3,-5.7,3.1,30.3*,47.3*
Cc1cc(Cl)ccc1OCC(=O)Nn1c(C)ccc1C,-11.2,0.7,0.6,-2.2,0.8,40.5*,3.5
CC(=O)N1CCc2cc(NC(=O)C3(C)CCN3CCc3ccccc3)ccc21 (configuration not stated),-0.7,-2.5,-2.6,.,-0.2,0.8,.
Cc1ccc(S(=O)(=O)N[C@H](CNCc2ccccc2)C(C)C)cc1,.,.,3.2,.,-0.6,.,.
CCCCC(=O)Nc1ccc(C(=O)NNC(=O)CCc2ccccc2)cc1,-2.5,-1.6,1.8,10.1,5.1,-2.4,.
CC(C)=CCC/C(C)=C/CNC(=O)C[C@H]1C[C@H](C(=O)N(C(C)C)C(C)C)[C@@]2(C)c3[nH]c4cc(-c5ccco5)ccc4c3CCN2C1=O,-20.1,1.9,4.4,-6.6,4.5,33.5*,-1.6
Nc1cc(N)cc(Cc2ccccc2)c1,-12.1,-2.8,-2.5,.,0.1,32.8*,45.7
CCOc1ccc(NC(=O)Nc2ccc3nsnc3c2)cc1,-0.1,6.8,-11.8,-4.0,2.2,-7.8,.
O=C(Nc1ccccc1)c1nc[nH]c1C(=O)NCCCCCCNC(=O)c1[nH]cnc1C(=O)Nc1ccccc1,-3.4,-3.8,-3.4,-1.9,0.3,31.8*,-1.1
COc1cc2cc(Oc3ccc4ccc(=O)oc4c3)c(=O)oc2cc1OC(=O)/C=C/c1ccccc1,38.4,3.4,0.1,2.9,-2.7,32.1*,9.5
COc1ccccc1N1CSC2=C(C#N)C(c3ccc(SC)cc3)CC(=O)N2C1 (configuration not stated),30.7,3.4,8.5,43.5,11.5,35.1*,38.7
O=C(NCc1ccc(F)cc1)c1cc(C2CCCN(C(=O)CCCc3ccccc3)C2)on1 (configuration not stated),-2.2,-1.0,-3.6,.,1.3,-3.6,.
O=C(O)C1CCN(C(=O)c2ccc3c(c2)OCO3)CC1,-1.0,0.8,-0.7,-4.6,-4.2,-3.4,.
Cc1cccc(Cn2ccc(NC(=O)c3ccc4c(c3)OCO4)n2)c1,-2.7,1.3,0.6,-1.7,0.3,-2.4,.
SMILES,DNMT1 inh,STEP inh,SUMO1 PPI mod,Scp-1 inhibitor,LMPTP block,NadD inh,NadD conf
CC/C(=N\NC(=O)c1cc(C2CC2)[nH]n1)c1ccccc1,-2.0,-1.3,-5.0,-6.5,1.2,-6.6,.
CCOC(=O)c1cc(-c2ccco2)nc2c1c(C)nn2-c1ccccc1,0.0,1.8,0.6,-5.2,1.9,33.3*,8.0
Cc1ccc(C)c(NC(=O)C2CCCN(c3cnccn3)C2)c1 (configuration not stated),-3.3,-1.4,-1.4,-3.4,-1.9,-1.2,.
Cc1ccc(N2CC(C(=O)Nc3ccccc3OC(F)F)CC2=O)cc1 (configuration not stated),3.9,1.8,5.4,-5.7,-1.0,1.8,.
N#CC1=C2SCN(c3ccccc3)CN2C(=O)CC1c1cccs1 (configuration not stated),-3.2,-0.8,-1.0,20.8,-0.3,44.0*,16.3
CCN1c2ccccc2NC2C1C(C(C)=O)C(=O)N2c1ccc(Cl)cc1 (configuration not stated),-26.6,-1.8,-15.0,-4.6,1.3,36.9*,4.8
O=C(COC(=O)c1ccc(Br)o1)Nc1nc2c(F)c(F)c(F)cc2s1,10.2,14.0,3.8,35.2,60.2*,34.4*,28.5
COc1ccc(/C=C/C(=O)NC(=S)Nc2ccc(S(=O)(=O)Nc3cc(OC)ncn3)cc2)cc1,0.2,3.7,19.7,-8.4,0.3,54.4*,34.6
C=CCNc1nc(NCc2ccc(NC(C)=O)cc2)c2sc(-c3ccccc3)cc2n1,2.2,4.2,-12.0,.,4.3,31.5*,21.5
C=CCC(NC(=O)N(C)C)(C(C)=O)C(=O)OC (configuration not stated),.,.,-0.8,.,-0.6,.,.
Cc1ccc([C@@H]2CC=C(C(=O)O)[C@H](c3ccc(F)cc3)N2S(=O)(=O)c2ccccc2C)cc1,4.5,0.9,3.3,-0.1,-0.5,41.9*,35.6
CC(C)(C)OC(=O)NCc1ccc(NC(=O)c2nc[nH]c2C(=O)N[C@@H](Cc2ccccc2)C(=O)OC(C)(C)C)cc1,-43.1,-1.5,6.2,-8.6,3.1,30.4*,-1.7

# Compound activity deposited in PubChem by Sanford-Burnham Center for Chemical Genomics.
